{
  "source": "ChEMBL document CHEMBL2151033",
  "about": "“Synthesis, biological evaluation and molecular modeling of 4,6-diarylpyrimidines and diarylbenzenes as novel non-nucleosides HIV-1 reverse transcriptase inhibitors” (Eur J Med Chem, 2012)",
  "key": {"[1]": {"tested_on": "Human immunodeficiency virus 2", "experiment": "Antiviral activity against HIV2 ROD infected in human MT4 cells assessed as inhibition of virus-induced cytopathic effect after 5 days by MTT assay", "format": "functional, organism-based", "settings": "Human immunodeficiency virus 2, ISOLATE ROD, MT4, 120 h", "in_short": "(§1)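 Infected and mock-infected MT-4 cells (6×10^5 cells/mL, exponentially growing, spun 5 min at 220 g and resuspended) were treated with serial 5-fold compound dilutions in triplicate. Virus stock at 100-300 CCID50 was added. After 5 days, viability was read spectrophotometrically by MTT at 540 and 690 nm using the median OD of three wells. EC50 is the concentration giving 50% protection from viral cytopathic effect.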"}, "[2]": {"experiment": "Selectivity index, ratio of CC50 for human MT4 cells to EC50 for wild type HIV1 3B infected in human MT4 cells", "format": "toxicity, cell-based", "settings": "read-out: Ratio CC50/EC50", "in_short": "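Selectivity index is CC50 in mock-infected MT-4 cells divided by EC50 against HIV-1 IIIB. Both come from the 5-day MTT assay run in parallel on infected and uninfected cells with serial 5-fold dilutions in triplicate.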"}, "[3]": {"tested_on": "Human immunodeficiency virus 1", "experiment": "Antiviral activity against wild type HIV1 3B infected in human MT4 cells assessed as inhibition of virus-induced cytopathic effect after 5 days by MTT assay", "format": "functional, organism-based", "settings": "Human immunodeficiency virus 1, 3B, MT4, 120 h", "in_short": "as §1"}, "[4]": {"tested_on": "Human immunodeficiency virus 1", "experiment": "Antiviral activity against HIV1 RES056 harbouring RT K103N/Y181C mutant infected in human MT4 cells assessed as inhibition of virus-induced cytopathic effect after 5 days by MTT assay", "format": "functional, organism-based", "settings": "Human immunodeficiency virus 1, RES056, MT4, 120 h", "in_short": "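MT-4 cells (exponentially growing, spun 5 min at 220 g, resuspended at 6×10^5 cells/mL) infected with HIV-1 RES056 (K103N + Y181C) at 100-300 CCID50, with serial 5-fold compound dilutions run in triplicate alongside mock-infected wells. Viability was read by MTT at 540 and 690 nm after 5 days, using the median OD of three wells. EC50 is the concentration giving 50% protection from viral cytopathic effect.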"}, "[5]": {"experiment": "Cytotoxicity against human MT4 cells assessed as decrease in cell viability after 5 days by MTT assay", "format": "cell-based", "in_short": "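Uninfected, mock-treated MT-4 cells (6×10^5 cells/mL) were exposed to serial 5-fold compound dilutions in triplicate wells, run alongside the infected series. After 5 days, MTT reduction was read at 540 and 690 nm using the median OD of three wells. CC50 is the concentration that reduces OD540 of the mock-infected control by 50%.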"}, "[6]": {"tested_on": "Human immunodeficiency virus 1", "experiment": "Ratio of nevirapine EC50 to compound EC50 for wild type HIV1 3B infected in human MT4 cells", "format": "functional"}, "[7]": {"tested_on": "Human immunodeficiency virus 1", "experiment": "Ratio of delavirdine EC50 to compound EC50 for wild type HIV1 3B infected in human MT4 cells", "format": "functional"}},
  "data": [
    {"molecule": "Cc1cc(C#N)cc(C)c1Oc1nc(Nc2ccc(C#N)cc2)nc(N)c1Br", "note": "[ETRAVIRINE]", "values": [
      {"measurement": "EC50", "setting": "[1]", "result": "> 27.8", "unit": "µM"},
      {"measurement": "selectivity ratio", "setting": "[2]", "result": 12900}
    ]},
    {"molecule": "Cc1cc(C)c(Oc2cc(Nc3ccc(C#N)cc3)ncn2)c(C)c1", "values": [
      {"measurement": "EC50", "setting": "[3]", "result": 0.049, "unit": "µM"},
      {"measurement": "EC50", "setting": "[4]", "result": "> 42.2", "unit": "µM"},
      {"measurement": "EC50", "setting": "[1]", "result": "> 42.2", "unit": "µM"},
      {"measurement": "CC50 at 120 h", "setting": "[5]", "result": 42.2, "unit": "µM"},
      {"measurement": "selectivity ratio", "setting": "[2]", "result": 870},
      {"measurement": "Ratio EC50", "setting": "[6]", "result": 2},
      {"measurement": "Ratio EC50", "setting": "[7]", "result": 11}
    ]},
    {"molecule": "Cc1ccnc2c1NC(=O)c1cccnc1N2C1CC1", "note": "[NEVIRAPINE]", "values": [
      {"measurement": "EC50", "setting": "[3]", "result": 0.097, "unit": "µM"},
      {"measurement": "EC50", "setting": "[4]", "result": "≥ 7.6", "unit": "µM"},
      {"measurement": "CC50 at 120 h", "setting": "[5]", "result": "> 15", "unit": "µM"},
      {"measurement": "selectivity ratio", "setting": "[2]", "result": "> 155"}
    ]},
    {"molecule": "Cc1cc(C#N)cc(C)c1Oc1cc(Nc2ccc(C#N)cc2)ncn1", "values": [
      {"measurement": "EC50", "setting": "[3]", "result": 0.381, "unit": "µM"},
      {"measurement": "EC50", "setting": "[4]", "result": "> 292", "unit": "µM"},
      {"measurement": "EC50", "setting": "[1]", "result": "> 292", "unit": "µM"},
      {"measurement": "CC50 at 120 h", "setting": "[5]", "result": "> 292", "unit": "µM"},
      {"measurement": "selectivity ratio", "setting": "[2]", "result": "≥ 740"},
      {"measurement": "Ratio EC50", "setting": "[7]", "result": 1.5}
    ]},
    {"molecule": "Cc1cc(C)c(Nc2cccc(Nc3ccc(C#N)cc3)c2)c(C)c1", "values": [
      {"measurement": "EC50", "setting": "[3]", "result": 0.398, "unit": "µM"},
      {"measurement": "EC50", "setting": "[4]", "result": "> 220", "unit": "µM"},
      {"measurement": "EC50", "setting": "[1]", "result": "> 220", "unit": "µM"},
      {"measurement": "CC50 at 120 h", "setting": "[5]", "result": "≥ 220", "unit": "µM"},
      {"measurement": "selectivity ratio", "setting": "[2]", "result": "≥ 552"},
      {"measurement": "Ratio EC50", "setting": "[7]", "result": 1.5}
    ]},
    {"molecule": "Cc1cc(C)c(Oc2cccc(Nc3ccc(C#N)cc3)c2)c(C)c1", "values": [
      {"measurement": "EC50", "setting": "[3]", "result": 0.599, "unit": "µM"},
      {"measurement": "EC50", "setting": "[4]", "result": "> 52.6", "unit": "µM"},
      {"measurement": "EC50", "setting": "[1]", "result": "> 52.6", "unit": "µM"},
      {"measurement": "CC50 at 120 h", "setting": "[5]", "result": 52.6, "unit": "µM"},
      {"measurement": "selectivity ratio", "setting": "[2]", "result": 65}
    ]},
    {"molecule": "Cc1cc(C)c(Nc2cccc(Oc3c(C)cc(C)cc3C)c2)c(C)c1", "values": [
      {"measurement": "EC50", "setting": "[3]", "result": "> 43.6", "unit": "µM"},
      {"measurement": "EC50", "setting": "[1]", "result": "> 43.6", "unit": "µM"},
      {"measurement": "CC50 at 120 h", "setting": "[5]", "result": 43.6, "unit": "µM"},
      {"measurement": "selectivity ratio", "setting": "[2]", "result": "< 1"}
    ]},
    {"molecule": "Cc1cc(C)c(Nc2cc(Oc3c(C)cc(C#N)cc3C)ncn2)c(C)c1", "values": [
      {"measurement": "EC50", "setting": "[3]", "result": 5.25, "unit": "µM"},
      {"measurement": "EC50", "setting": "[4]", "result": "> 37.5", "unit": "µM"},
      {"measurement": "EC50", "setting": "[1]", "result": "> 37.5", "unit": "µM"},
      {"measurement": "CC50 at 120 h", "setting": "[5]", "result": 37.5, "unit": "µM"},
      {"measurement": "selectivity ratio", "setting": "[2]", "result": 7}
    ]},
    {"molecule": "Cc1cn([C@H]2C[C@H](N=[N+]=[N-])[C@@H](CO)O2)c(=O)[nH]c1=O", "note": "[ZIDOVUDINE]", "values": [
      {"measurement": "EC50", "setting": "[3]", "result": 0.008, "unit": "µM"},
      {"measurement": "EC50", "setting": "[4]", "result": 0.006, "unit": "µM"},
      {"measurement": "CC50 at 120 h", "setting": "[5]", "result": "> 93.6", "unit": "µM"},
      {"measurement": "selectivity ratio", "setting": "[2]", "result": "> 12000"}
    ]},
    {"molecule": "CC(C)Nc1cccnc1N1CCN(C(=O)c2cc3cc(NS(C)(=O)=O)ccc3[nH]2)CC1", "note": "[DELAVIRDINE]", "values": [
      {"measurement": "EC50", "setting": "[3]", "result": 0.548, "unit": "µM"},
      {"measurement": "EC50", "setting": "[4]", "result": "> 4.39", "unit": "µM"},
      {"measurement": "CC50 at 120 h", "setting": "[5]", "result": "> 4.39", "unit": "µM"},
      {"measurement": "selectivity ratio", "setting": "[2]", "result": "> 8"}
    ]},
    {"molecule": "Cc1cc(C)c(Nc2cc(Oc3c(C)cc(C)cc3C)ncn2)c(C)c1", "values": [
      {"measurement": "EC50", "setting": "[3]", "result": "> 38.5", "unit": "µM"},
      {"measurement": "EC50", "setting": "[4]", "result": "> 38.5", "unit": "µM"},
      {"measurement": "EC50", "setting": "[1]", "result": "> 38.5", "unit": "µM"},
      {"measurement": "CC50 at 120 h", "setting": "[5]", "result": 38.2, "unit": "µM"},
      {"measurement": "selectivity ratio", "setting": "[2]", "result": "< 1"}
    ]}
  ]
}
